# Measurements as given in PMC11523056 (RSC Advances, 2024).
# Ends that are not written are not given here. Peptide text beside a SMILES is read from it.
# Columns and labels:
# murine primary neurons = format: cell-based, mouse; conditions: all concentrations tested (1, 5 & 10 μM), 60 min, 37 °C, live-cell confocal microscopy
# Procedure, shortened: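 Mature murine primary neurons were incubated for 60 min in neurobasal medium with TAMRA-labelled peptide at 1, 5 or 10 μM, washed, and imaged live by confocal microscopy in an incubation chamber. The read-out was average fluorescence intensity per cell. Neurons showing homogeneous cytoplasmic plus nucleolar fluorescence were scored as transduced. Data are mean ± standard deviation, with equal n per group.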
# [1] = particularly upon co-treatment with Alteplase; cited from earlier work
# [2] = tested on: acute ischaemic stroke patients; conditions: ESCAPE-NA1, acute ischaemic stroke; cited from earlier work
Molecule,uptake by mean fluorescence intensity per cell (comparison in words) (murine primary neurons),degradation in human plasma (in words) [1],safety in clinical trial [2]
CC[C@H](C)[C@H](NC(=O)[C@H](CO)NC(=O)[C@H](CO)NC(=O)[C@H](CC(C)C)NC(=O)[C@H](CCCCN)NC(=O)c1ccc2c(c1)C(=O)OC21c2ccc(N(C)C)cc2Oc2cc(N(C)C)ccc21)C(=O)N[C@@H](CCC(=O)O)C(=O)N[C@@H](CO)C(=O)N[C@@H](CC(=O)O)C(=O)N[C@H](C(=O)O)C(C)C [TAMRA-NR2B9c] (HELM PEPTIDE1{[CN(C)c1ccc2c(c1)Oc1cc(N(C)C)ccc1C21OC(=O)c2cc(C(=O)[*:2])ccc21].K.L.S.S.I.E.S.D.V}$$$$V2.0),much lower than for any other peptide construct tested,–,–
YGRKKRRQRRR [TAMRA-Tat],dose response is minimal,–,–
"YGRKKRRQRRRKLSSIESDV [Tat-NR2B9c, nerinetide]",–,rapid degradation,good safety profile
